According to paper PMC7225057 (Journal of molecular biology, 2020):
Residue numbers refer to the chain shown, from its start. One block for each molecule: values may come before it. Residues, ends and D or L forms follow the SMILES beside them. *: point of attachment. FITC = O=C1OC2(c3ccc(O)cc3Oc3cc(O)ccc32)c2ccc(NC(=S)*)cc21; Ahx = NCCCCCC(=O)O

Legend:
[1] = biological target: T1, RAMP1-CTR.34–141 N130D (Homo sapiens, UniProt O60894+P30988, N130D/fusion); test: FP saturation binding, RAMP1-CTR.34–141 N130D; settings: Figure S8D; no enzyme; 10 nM probe, pH 7.4; mean ± SEM, N = 3
T1 sequence (P30988 34-141 N130D): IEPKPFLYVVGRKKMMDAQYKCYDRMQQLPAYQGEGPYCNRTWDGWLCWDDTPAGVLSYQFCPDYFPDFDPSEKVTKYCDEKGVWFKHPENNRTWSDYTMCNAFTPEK

[2] = biological target: RAMP1-CTR.34–141 WT (PNGase F) (Homo sapiens, UniProt O60894+P30988, N125D/N130D/N73D); test: FP saturation binding, RAMP1-CTR.34–141 WT, PNGase F; settings: Figure S8D, 10 nM probe, pH 7.4, N = 3
In short: (§1)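 RAMP1-CTR ECD fusion WT was expressed in HEK293S GnTI cells, TEV-cleaved to remove MBP, then purified by IMAC/SEC. FP saturation binding at room temperature used 10 nM FITC-peptide probe and titrated receptor. Buffer: HEPES pH 7.4 with BSA, maltose, EDTA, Tween 20. Duplicates, pKD by nonlinear fit.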

[3] = biological target: T2, RAMP1-CTR.34–141 WT (inactive PNGase F) (Homo sapiens, UniProt O60894+P30988, fusion); test: FP saturation binding, RAMP1-CTR.34–141 WT, inactive PNGase F; settings: Figure S8D, 10 nM probe, pH 7.4, mean ± SEM, N = 3
T2 sequence (P30988 34-141): T1 sequence (P30988 34-141 N130D) with D97N
In short: as §1

[4] = biological target: T3, Glycan-free CTR.38–141 WT (CTR ECD; E. coli) (Homo sapiens, UniProt P30988); test: FP saturation binding, glycan-free CTR.38–141 WT; settings: glycan-free vs Endo H-treated WT
T3 sequence (P30988 38-141): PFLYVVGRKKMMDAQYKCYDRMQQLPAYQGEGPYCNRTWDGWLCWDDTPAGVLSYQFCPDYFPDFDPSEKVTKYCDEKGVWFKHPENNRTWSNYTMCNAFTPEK

[5] = biological target: T4, CTR.38–141 N130D (CTR ECD; HEK293S GnTI^−, Endo H) (Homo sapiens, UniProt P30988, N130D); test: FP saturation binding, CTR.38–141 N130D, Endo H; settings: N130D vs Endo H-treated WT
T4 sequence (P30988 38-141 N130D): T3 sequence (P30988 38-141) with N93D

[6] = test system: glucagon-like peptide 1 receptor (GLP-1R); settings: cited from earlier work
[7] = test system: glucagon-like peptide 1 receptor (GLP-1R); settings: cited from earlier work; remark: listed apart in the source
[8] = test system: IL-7 receptor α unit (IL-7Rα) ectodomain; settings: cited from earlier work
[9] = test system: Pituitary adenylate cyclase activating polypeptide (PACAP) type I (PAC1) receptor; settings: tunicamycin treatment, binding capacity not altered; cited from earlier work
[10] = test system: PTH type 1 receptor (PTH1R); settings: cited from earlier work
[11] = test system: CTR ECD; settings: isolated ECD; cited from earlier work
[12] = test system: CTR; settings: cited from earlier work

pKD [1]: 5.12 ± 0.07
pKD [2]: < 5.0
pKD [3]: 6.01 ± 0.03
Molecule: CC(C)C[C@H](NC(=O)[C@H](CCCNC(=N)N)NC(=O)[C@@H](NC(=O)[C@H](CC(C)C)NC(=O)[C@H](Cc1ccccc1)NC(=O)[C@H](CC(N)=O)NC(=O)[C@H](C)NC(=O)CCCCCNC(=S)Nc1ccc2c(c1)C(=O)OC21c2ccc(O)cc2Oc2cc(O)ccc21)C(C)C)C(=O)N[C@@H](CCC(N)=O)C(=O)N[C@H](C(=O)N[C@@H](Cc1ccc(O)cc1)C(=O)N1CCC[C@H]1C(=O)N[C@@H](CCCNC(=N)N)C(=O)N[C@H](C(=O)N[C@@H](CC(N)=O)C(=O)N[C@H](C(=O)NCC(=O)N[C@@H](C)C(=O)N[C@@H](CC(N)=O)C(=O)N[C@H](C(=O)N[C@@H](Cc1ccc(O)cc1)C(N)=O)[C@@H](C)O)C(C)C)[C@@H](C)O)[C@@H](C)O [FITC-AC413(6–25)] ({FITC-Ahx}-ANFLVRLQTYPRTNVGANTY-NH2; N-terminus and C-terminus assumed)

affinity decrease [4]: over 5 fold
affinity decrease [5]: over 5 fold
Molecule: C[C@@H](O)[C@H](NC(=O)[C@H](CC(N)=O)NC(=O)[C@@H](NC(=O)[C@H](CCCNC(=N)N)NC(=O)[C@@H]1CCCN1C(=O)[C@H](Cc1ccc(O)cc1)NC(=S)Nc1ccc2c(c1)C(=O)OC21c2ccc(O)cc2Oc2cc(O)ccc21)[C@@H](C)O)C(=O)NCC(=O)N[C@@H](CO)C(=O)NCC(=O)N[C@H](C(=O)N1CCC[C@H]1C(N)=O)[C@@H](C)O [FITC-sCT(22–32)] ({FITC}-YPRTNTGSGTP-NH2)

Molecule: GLP-1: GLP-1, ligand of glucagon-like peptide 1 receptor
affinity, double mutation of two N-glycosylation sites [6]: significantly reduced GLP-1 affinity
signaling potency, double mutation of two N-glycosylation sites [7]: significantly reduced GLP-1 affinity and signaling potency

Molecule: IL-7: IL-7, ligand of IL-7 receptor α unit
association rate with N-glycosylated receptor [8]: accelerated association rate
effect of N-glycosylation on binding affinity [8]: significantly increased IL-7 binding affinity

Molecule: PACAP-27
affinity decrease by tunicamycin [9]: 30 fold

Molecule: PTH: PTH, ligand of PTH type 1 receptor
binding affinity, N161D mutation ([10]; N161D mutation of PTH1R): did not change the binding affinity for PTH
binding affinity after tunicamycin ([10]; human PTH1R expressed in mammalian cells, tunicamycin treatment): no changes in PTH binding affinity

Molecule: calcitonin
binding affinity enhancement by CTR N-glycosylation [11]: ~ 10 fold

Molecule: salmon calcitonin
affinity vs human calcitonin [12]: higher affinity than human calcitonin
